Experimental data from ChEMBL document CHEMBL1158681, “Flavones and sesquiterpene lactones from Achillea atrata subsp. multifida: antimicrobial activity” (1999).
≈ marks a conversion by molar mass, not a printed value. Calls of active or inactive are those of the source. No cut-off for these calls is given here.

What follows are molecules tested on Escherichia coli (assay: Antimicrobial activity against Escherichia coli ATCC 25922 after 24 hrs by agar well diffusion method). Details: not given.
Format: functional
Procedure, shortened: (§1)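 Agar well diffusion: stationary-phase culture suspended in saline at approx. 10^5 cfu/mL, 200 µL spread on Mueller-Hinton agar (bacteria) or Sabouraud agar (yeast, fungi). Test samples at 50 µg/50 µL added to wells. Incubated 24 h (bacteria, yeast) or 48 h (fungi). Read-out is inhibition zone diameter.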
In the case of `COc1ccc(-c2oc3cc(O)c(OC)c(O)c3c(=O)c2OC)cc1` [SANTIN], the “inhibition zone (IZ)” value is reported as 6 mm. `O=c1cc(-c2ccc(O)cc2)oc2cc(O)cc(O)c12` [APIGENIN] was tested, and the “inhibition zone (IZ)” value was 6 mm.

What follows are molecules tested on Bacillus subtilis (assay: Antimicrobial activity against Bacillus subtilis IP 5832 after 24 hrs by agar well diffusion method). Details: not given.
Format: functional
Procedure, shortened: as §1
`O=c1cc(-c2ccc(O)cc2)oc2cc(O[C@@H]3O[C@H](CO)[C@@H](O)[C@H](O)[C@H]3O)cc(O)c12` [APIGETRIN] was tested, and the “inhibition zone (IZ)” value was 6 mm. With `COc1ccc(-c2oc3cc(O)c(OC)c(O)c3c(=O)c2OC)cc1O` [CENTAUREIDIN] the “inhibition zone (IZ)” value was 6 mm. In the case of `COc1ccc(-c2oc3cc(O)c(OC)c(O)c3c(=O)c2OC)cc1` [SANTIN], the “inhibition zone (IZ)” value is reported as 6 mm. In the case of `O=c1cc(-c2ccc(O)cc2)oc2cc(O)cc(O)c12` [APIGENIN], the “inhibition zone (IZ)” value is reported as 6 mm.

The molecules below were run on Aspergillus niger (assay: Antimicrobial activity against Aspergillus niger after 48 hrs by agar well diffusion method). Details: not given.
Format: functional, organism-based
Procedure, shortened: as §1
`O=c1cc(-c2ccc(O)cc2)oc2cc(O[C@@H]3O[C@H](CO)[C@@H](O)[C@H](O)[C@H]3O)cc(O)c12` [APIGETRIN] was tested, and the Activity was “inactive”. In the case of `COc1ccc(-c2oc3cc(O)c(OC)c(O)c3c(=O)c2OC)cc1O` [CENTAUREIDIN], the Activity is reported as “inactive”. `COc1ccc(-c2oc3cc(O)c(OC)c(O)c3c(=O)c2OC)cc1` [SANTIN] was tested, and the Activity was “inactive”. `O=c1cc(-c2ccc(O)cc2)oc2cc(O)cc(O)c12` [APIGENIN] was tested, and the Activity was “inactive”.

Each molecule was assayed on Staphylococcus aureus (assay: Antimicrobial activity against Staphylococcus aureus ATCC 25923 after 24 hrs by agar well diffusion method). Details: not given.
Format: functional, organism-based
Procedure, shortened: as §1
With `O=c1cc(-c2ccc(O)cc2)oc2cc(O[C@@H]3O[C@H](CO)[C@@H](O)[C@H](O)[C@H]3O)cc(O)c12` [APIGETRIN] the Activity was “inactive”. In the case of `COc1ccc(-c2oc3cc(O)c(OC)c(O)c3c(=O)c2OC)cc1O` [CENTAUREIDIN], the Activity is reported as “inactive”. For `COc1ccc(-c2oc3cc(O)c(OC)c(O)c3c(=O)c2OC)cc1` [SANTIN], the Activity was “inactive”. In the case of `O=c1cc(-c2ccc(O)cc2)oc2cc(O)cc(O)c12` [APIGENIN], the Activity is reported as “inactive”.

The molecules below were run on Candida albicans (assay: Antimicrobial activity against Candida albicans ATCC 24433 after 24 hrs using sabouraud liquid medium). Details: not given.
Format: functional
Procedure, shortened: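 Broth MIC in duplicate in Sabouraud liquid medium. Samples made up at 1 mg/mL in DMSO, then serially diluted over 100-0.1 µg/mL. Inoculum is stationary-phase culture at 10^5 cfu/mL. Incubated 37 °C for 24 h. MIC taken as the lowest concentration preventing any visible growth.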
NYSTATIN showed an MIC of 3.12 µg/mL.

Same assay, conditions: ATCC 24433, 24 h
`COc1ccc(-c2oc3cc(O)c(OC)c(O)c3c(=O)c2OC)cc1O` [CENTAUREIDIN] showed an MIC of 3 µg/mL (≈ 8.33 µM). Work on `COc1ccc(-c2oc3cc(O)c(OC)c(O)c3c(=O)c2OC)cc1` [SANTIN] yielded an MIC of 3 µg/mL (≈ 8.71 µM). In the case of `O=c1cc(-c2ccc(O)cc2)oc2cc(O)cc(O)c12` [APIGENIN], the MIC is reported as 3 µg/mL (≈ 11.1 µM).

Each molecule was assayed on Candida albicans (assay: Antimicrobial activity against Candida albicans ATCC 24433 after 24 hrs by agar well diffusion method). Details: not given.
Format: functional
Procedure, shortened: as §1
For `COc1ccc(-c2oc3cc(O)c(OC)c(O)c3c(=O)c2OC)cc1O` [CENTAUREIDIN], the inhibition zone (IZ) was 11 mm. For `COc1ccc(-c2oc3cc(O)c(OC)c(O)c3c(=O)c2OC)cc1` [SANTIN], the “inhibition zone (IZ)” value was 8 mm. In the case of `O=c1cc(-c2ccc(O)cc2)oc2cc(O)cc(O)c12` [APIGENIN], the “inhibition zone (IZ)” value is reported as 10 mm.
